OX1R antag-1: OX1R (human) antagonism. OX1R-expressing cells, FRET antagonist read-out. 330,000 compounds, 1.8% hits. O43613. inhibition, % at 6.6 µM; in the data active = inhibition mostly above about 38%, no sharp cut-off; inactive = mostly below about 40%;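 note: 0% = agonist challenge alone and 100% = reference antagonist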
MPTP inh: blocks calcium-induced mitochondrial swelling; isolated mouse mitochondria, Ca2+ swelling absorbance, 30 min; inhibition, % at 10 µM; 360,000 compounds, 1.4% hits;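 active = inhibition of 50% or more, scaled per plate between neutral and stimulator controls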;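 note: 0% = DMSO wells given calcium and 100% = 1 mM EGTA wells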
OX1R antag-2: blocks the human orexin 1 receptor. O43613. CHO/OX1R cells, Fluo-8 calcium fluorescence, orexin A. inhibition, % at 5 µM. 330,000 compounds, 0.43% hits. AID 434989;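 active = inhibition above its plate's threshold, mean inhibition of all tested compounds on the plate plus 3 SD, cut at about 37% in these data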;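 note: 0% = orexin A challenge wells and 100% = SB-334867-A antagonist wells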
GPR7 antagonist: human neuropeptides B/W receptor 1 antagonism; P48145; 290,000 compounds, 1.1% hits; GPR7-expressing cells, fluorescence antagonist assay; inhibition, % at 4.4 µM; in the data active = inhibition above about 16%, passing the limit was not always enough;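 note: cells stimulated with the agonist NPW; 0% = agonist with vehicle and 100% = vehicle without agonist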
Target sequence (P48145 whole entry, looked up): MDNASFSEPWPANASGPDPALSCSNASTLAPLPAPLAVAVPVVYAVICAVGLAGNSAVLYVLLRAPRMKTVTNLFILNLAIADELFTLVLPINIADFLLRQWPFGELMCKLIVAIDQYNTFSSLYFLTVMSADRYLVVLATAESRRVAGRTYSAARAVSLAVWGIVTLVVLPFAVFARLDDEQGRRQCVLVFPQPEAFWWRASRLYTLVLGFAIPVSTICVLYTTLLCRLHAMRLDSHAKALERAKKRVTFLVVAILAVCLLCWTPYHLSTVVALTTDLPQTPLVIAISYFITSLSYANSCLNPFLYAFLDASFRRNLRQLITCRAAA
CHO parental Ca: counter-screen: ATP calcium response change in parental CHO cells. inhibition, % at 5.6 µM. AID 463079. 330,000 compounds, 0.63% hits. parental CHO-K1, ATP-induced calcium, Fluo-8 fluorescence;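 active = inhibition above that plate's mean sample inhibition plus 3 SD, cut at about 26% in these data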;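 note: 0% = ATP-challenged DMSO wells and 100% = DMSO wells without ATP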
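material = parental CHO cells | also added = ATP as calcium-mobilizing challenge | dosing = single point at 5.6 µM | detection = intracellular calcium via Fluo-8 no-wash fluorescent dye | read-out = % inhibition | benchmarks = low control ATP plus DMSO, high control DMSO only | repeats = one well per compound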
Rh123 counter: Rhodamine 123 counter-screen of mitochondrial pore hits | shares compounds with MPTP inh | inhibition, % at 10 µM | isolated mitochondria, membrane potential, Rhodamine 123 fluorescence | 5,000 compounds, 78% hits | AID 624504; in the data active = inhibition above about 22%;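 note: 0% = DMSO vehicle and 100% = positive control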
MPTP abs DR: MPTP inhibition, dose response swelling confirmation; shares compounds with MPTP inh; isolated mitochondria swelling, absorbance; 780 compounds, 58% hits; AID 651561; IC50, µM; in the data active = IC50 below about 20 µM
MPTP cs DR: counter-screen for mitochondrial permeability transition pore inhibitors, dose response. shares compounds with MPTP inh. isolated mitochondria counterscreen, fluorescence read-out. IC50, µM. 780 compounds, 49% hits; in the data active = IC50 below about 80 µM
An asterisk follows results filed as active; i = inactive; / = no result given. Only some compounds are listed: those with a hit (about 3.8% of all), similar ones and a draw of the others.

SMILES	OX1R antag-1	MPTP inh	OX1R antag-2	GPR7 antagonist	CHO parental Ca	Rh123 counter	others
O=C(CCc1ccccc1)NC(NC(=S)Nc1ccc(Cl)cc1)C(Cl)(Cl)Cl (configuration not stated)	66	94*	33	-6	41*	82*
CC[n+]1c(/C=C/c2ccc(OC(C)=O)c(OC)c2)ccc2ccccc21	/	20	/	-15	/	/
CC(=O)Nc1cccc(C(=O)/C=C/c2ccc(F)cc2)c1	8	0	-4	11	-7	/
CCCCCCCC1CC(CSC(=N)N)OC1=O (configuration not stated)	15	97*	-7	-1	-10	-5	MPTP abs DR=6.3*;MPTP cs DR=52*
CCOC(=O)c1ccc(NC(=O)Nc2nc3ccccc3s2)cc1	/	83*	/	/	/	91*
COc1cccc(CNC(=O)CS(=O)(=O)Cc2nc(-c3ccc(C)cc3)oc2C)c1OC	2	-2	-41	2	-24	/
OC(CNCc1ccc(Cl)cc1)COc1ccccc1 (configuration not stated)	9	1	-24	8	-14	/
Cc1ccc(S(=O)(=O)/N=C2/NC(=O)/C(=C\c3ccco3)S2)cc1	41	-4	-12	-4	-19	/
Cn1cnnc1SCC(=O)c1c(N)n(Cc2ccccc2)c(=O)n(C)c1=O	25	-2	-18	-12	2	/
Cc1ccc(NC(=O)Cc2cn(C)c3ccccc23)cc1F	17	2	-2	-4	2	/
COc1cc(C(=S)N2CCOCC2)cc(OC)c1OC(=O)c1ccc(C)cc1	/	1	/	-4	/	/
O=C(/C=C/c1ccccc1)NC(NC(=S)Nc1cc(Cl)ccc1Cl)C(Cl)(Cl)Cl (configuration not stated)	28	97*	19	-7	15	74*
C#CCNC(=O)c1csc([C@@H]2O[C@H](CO)[C@@H](O)[C@H]2O)n1	/	-1	/	/	/	/
O=C(COC(=O)c1ccccc1Cl)NCc1ccco1	3	0	-11	/	-6	/
CN1C(=O)/C(=C\c2cc(N=Nc3ccccc3)ccc2O)SC1=S	1	100*	-12	0	-6	76*
CN(C)S(=O)(=O)c1cc(NC(=O)CN2CCN(c3ccccc3F)CC2)ccc1Cl	11	1	-34	-4	5	/
CCN1/C(=C/C(C)=C/c2sc3ccccc3[n+]2CC)Sc2ccccc21	63*	199*	95*	2	87*	68*
CSc1nnc(NC(=O)c2ccc(S(=O)(=O)N(C)C)cc2)s1	1	0	-9	-9	-7	/
Cc1cc(N2CCCC2=O)cc(C)c1S(=O)(=O)NCCOc1ccccc1	15	1	-8	1	-10	/
COC(=O)c1cc(NC(=S)NCc2ccc(Cl)cc2)cc(C(=O)OC)c1	11	98*	10	-2	-1	79*
CN(C)CC(=O)N[C@@H]1CC[C@@H](CCNS(=O)(=O)c2ccccc2)O[C@@H]1CO	/	-1	/	/	/	/
Cc1n[nH]c(=O)c2c(NC(=O)CSc3nn(-c4ccc(F)cc4)c(=S)s3)oc(C)c12	34	87*	-9	/	-3	84*
O=C1c2ccccc2C(=O)N1c1ccc(Cc2ccncc2)cc1	6	54*	1	0	8	16	MPTP abs DR=i;MPTP cs DR=27*
O=S(=O)(c1ccccc1)N1CCN(c2cc(-c3ccccc3)nc3ncnn23)CC1	13	82*	-18	11	2	78*
O=C(O)c1cccc(NS(=O)(=O)c2ccc(C3CCCCC3)cc2)c1	7	0	5	15	-8	/
SMILES	OX1R antag-1	MPTP inh	OX1R antag-2	GPR7 antagonist	CHO parental Ca	Rh123 counter	others
CCOc1ccc(NC(=O)COc2ccc(C(=O)NCc3cccnc3)cc2OC)cc1	11	-1	-29	/	-15	/
COc1ccc(C(C(=O)NC2CCCC2)N(CC2CCCO2)C(=O)Cc2cccs2)cc1OC (configuration not stated)	12	0	-33	18	-22	/
c1ccc(-c2ccc(CNC3CC3)cc2)cc1	/	0	/	8	/	/
NS(=O)(=O)c1cccc(NS(=O)(=O)c2ccc(/C=C/C(=O)OCC(=O)c3ccccc3)cc2)c1	29	60*	25	-14	25	27*
COC(=O)c1ccc(NC(=S)NCCc2ccc(OC)cc2)cc1	1	8	-7	-8	-1	/
Cc1ccc(NC(=O)Cc2nn(C)c(=O)c3ccccc23)cc1F	48	59*	25	-9	27	80*
Cc1ccc(-n2[nH]c(C)c(/C=N/Nc3ccc([N+](=O)[O-])cc3[N+](=O)[O-])c2=O)cc1C	24	115*	-14	-9	-18	61*
COc1ccc(NS(=O)(=O)c2cccc(NC(=O)CCS(=O)(=O)c3ccccc3)c2)cc1	15	55*	-10	-2	-10	16	MPTP abs DR=>100;MPTP cs DR=57*
CC(Cc1nnc(SCC(=O)O)n1N)c1ccccc1 (configuration not stated)	-9	-1	-7	-5	0	/
O=C(CCN1C(=O)/C(=C\c2ccccc2)SC1=S)NNC(=O)c1cccnc1	19	80*	-18	8	-5	70*
COc1cc(NS(=O)(=O)c2ccc(C)cc2C)cc(OC)c1OC	28	84*	30	-2	51*	72*
CC(=O)c1cn(CC(=O)Nc2ccccc2Cl)c2ccccc12	5	2	-11	2	-3	/
CCCCCCCCN1C(=O)[C@H](CC(=O)NCC2CCCCC2)C[C@@]2(C(=O)OC)CCCCC=C12	/	-3	/	/	/	/
CCOC(=O)c1cnc(SCC(=O)Nc2cc(OC)ccc2OC)nc1N	71	86*	39	-3	34*	69*
CCCCCc1c(-c2ccccc2OC)ncn1CCc1ccccc1OC	/	81*	/	/	/	113*
O=C(NCC1CCCC(CNC(=O)N2CCc3ccccc32)C1)N1CCc2ccccc21 (configuration not stated)	17	2	-33	1	-31	/
Cc1cccc(S(=O)(=O)C(C#N)c2nc3ccccc3nc2N2CC(C)OC(C)C2)c1 (configuration not stated)	27	56*	-15	-5	-19	71*
CN(C)Cc1c(C(=O)N/N=C/c2cccc3ccccc23)nnn1-c1nonc1N	19	0	-22	-13	-12	/
CC(C)COc1ccc(C/C(N)=N/n2cnnc2)cc1	14	66*	-10	-5	-2	54*
O=C(c1ccccc1)c1ccc(OCCOCCN2CCN(Cc3ccccc3)CC2)cc1	27	84*	-35	3	-9	10	MPTP abs DR=18*;MPTP cs DR=27*

High-throughput results deposited in PubChem by several laboratories.
